pIC50: −log10 of the molar value.

The values below come from ChEMBL document CHEMBL4706684, “Discovering High Potent Hsp90 Inhibitors as Antinasopharyngeal Carcinoma Agents through Fragment Assembling Approach” (J Med Chem, 2021).

Series [1] addresses Heat shock protein HSP 90-beta (Homo sapiens, UniProt P08238). The series is described as follows: Inhibition of HSP90-beta (unknown origin) expressed in Escherichia coli BL21 assessed as reduction in ATPase activity in presence of PEP, NADH and ATP by pyruvate kinase/lactic dehydrogenase based coupled enzyme assay.
The subject of series [2] is CNE-2. The series is described as follows: Induction of apoptosis in human CNE-2 cells assessed as late apoptosis cells level at 500 nM incubated for 12 hrs by Annexin-V/FITC staining based FACS analysis (reference value: 1.45%). The following applies: cne-2, 12 h, 0.5 µM. Format: cell-based. In general terms: In flow cytometry, cells or beads pass a laser one at a time.

The target in series [3] is Heat shock protein HSP 90-alpha (Homo sapiens, UniProt P07900). The series is described as follows: Potency index, ratio of IC50 for 17-AAG to IC50 for inhibition of HSP90-alpha (unknown origin) expressed in Escherichia coli BL21 assessed as reduction in ATPase activity in presence of PEP, NADH and ATP by pyruvate kinase/lactic dehydrogenase based coupled enzyme assay. In a few lines: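 The reaction was started with 2 μM Hsp90 at 37 °C and followed as the decrease in absorbance at 340 nm. Compounds were added to the reaction mixture, with 17-AAG as reference.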

The subject of series [4] is CNE-2. The series is described as follows: Induction of apoptosis in human CNE-2 cells assessed as viable cells level at 100 nM incubated for 12 hrs by Annexin-V/FITC staining based FACS analysis (reference value: 96.7%). Format: cell-based. The following applies: read-out: Activity. In short, it runs like this: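 CNE2 cells (RPMI 1640 with 10% FBS) were seeded at 5 × 10⁴ cells per well. After 24 h they were treated with compound in 0.05% DMSO for 12 h. Cells were then washed twice with PBS, pelleted, and stained in binding buffer with Annexin V-FITC and PI for flow cytometry.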

Sequence of Heat shock protein HSP 90-beta (P08238 whole entry): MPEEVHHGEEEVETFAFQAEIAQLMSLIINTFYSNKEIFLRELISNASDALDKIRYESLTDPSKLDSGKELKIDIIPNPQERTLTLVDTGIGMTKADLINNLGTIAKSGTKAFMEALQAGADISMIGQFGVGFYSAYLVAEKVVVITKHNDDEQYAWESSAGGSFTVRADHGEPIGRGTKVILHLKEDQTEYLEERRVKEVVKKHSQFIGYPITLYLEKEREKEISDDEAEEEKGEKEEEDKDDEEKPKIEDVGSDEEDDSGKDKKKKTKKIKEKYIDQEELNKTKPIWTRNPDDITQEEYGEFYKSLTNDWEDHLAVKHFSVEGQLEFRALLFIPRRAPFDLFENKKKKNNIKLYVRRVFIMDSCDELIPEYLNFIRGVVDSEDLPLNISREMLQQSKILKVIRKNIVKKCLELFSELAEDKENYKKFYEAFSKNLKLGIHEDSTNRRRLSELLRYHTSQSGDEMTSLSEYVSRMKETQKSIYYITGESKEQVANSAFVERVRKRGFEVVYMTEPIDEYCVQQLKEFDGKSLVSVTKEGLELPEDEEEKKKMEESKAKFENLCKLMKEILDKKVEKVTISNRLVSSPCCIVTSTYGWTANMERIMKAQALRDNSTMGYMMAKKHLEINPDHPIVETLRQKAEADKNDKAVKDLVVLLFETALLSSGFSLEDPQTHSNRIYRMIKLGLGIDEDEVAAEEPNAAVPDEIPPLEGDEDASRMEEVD

Turning to `CC(C)(C)c1ccc(Cn2cc(-c3cc(O)c(O)c(O)c3)nn2)cc1`, the pIC50 (usually −log10 of the IC50, conventionally taken in molar units) in series [1] was 6.74. For the same compound, in the series with CNE-2 [2], the Activity is given as 33.4%. In addition, the Ratio IC50 in series [3] came to 5. Moreover, the viability at 0.1 µM in the series with CNE-2 [4] came to 78.6%.
